Experimental data from ChEMBL document CHEMBL1142099, “Paecilodepsipeptide A, an antimalarial and antitumor Cyclohexadepsipeptide from the insect pathogenic fungus Paecilomyces cinnamomeus BCC 9616” (J Nat Prod, 2007).
pIC50: −log10 of the molar value. Active and inactive are the calls of the source. The rule behind the calls is not given here.

Assays:
[1] = system: Vero; test: Cytotoxicity against African green monkey Vero cells upto 67 uM; format: cell-based; details: chlorocebus sabaeus
In short: (§1)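 Colorimetric cytotoxicity assay on KB (oral human epidermoid carcinoma), BC (human breast cancer) and Vero (African green monkey kidney fibroblast) cells; IC50 determined, Vero tested up to 67 µM (50 µg/mL). Ellipticine used as reference standard.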

[2] = Cytotoxicity against human BC cells; format: cell-based; details: for Activity: human, bc; in short: as §1
[3] = system: KB; test: Cytotoxicity against human KB cells; format: cell-based; details: for Activity: human, kb; in short: as §1
[4] = system: Plasmodium falciparum; test: Antimalarial activity against Plasmodium falciparum K1; format: functional, organism-based
In short: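 P. falciparum K1 (multidrug-resistant strain) tested by microculture radioisotope technique; IC50 determined. Dihydroartemisinin used as reference standard.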

| Structure (SMILES) | Activity [1] | pIC50 ([2]; Homo sapiens, BC) | pIC50 ([3]; Homo sapiens, KB) | pIC50 [4] | Activity [2] | Activity [3] | Activity [4] |
| --- | --- | --- | --- | --- | --- | --- | --- |
| CC(C)=CCOc1ccc(C[C@H]2NC(=O)[C@@H](C)NC(=O)[C@@H](Cc3ccc(O)cc3)NC(=O)CNC(=O)[C@H](C)NC(=O)[C@H](Cc3ccccc3)OC2=O)cc1 [PAECILODEPSIPEPTIDE A] | Not Active | 5.18 | 5.23 | 5.31 | – | – | – |
| CC(C)=CCOc1ccc(C[C@@H](NC(=O)[C@@H](C)NC(=O)[C@@H](Cc2ccc(O)cc2)NC(=O)CNC(=O)[C@H](C)NC(=O)[C@@H](O)Cc2ccccc2)C(=O)O)cc1 [PAECILODEPSIPEPTIDE B] | Not Active | – | – | – | Not Active | Not Active | inactive |
| COC(=O)[C@@H](Cc1ccc(OCC=C(C)C)cc1)NC(=O)[C@@H](C)NC(=O)[C@@H](Cc1ccc(O)cc1)NC(=O)CNC(=O)[C@H](C)NC(=O)[C@@H](O)Cc1ccccc1 [PAECILODEPSIPEPTIDE C] | Not Active | – | – | – | Not Active | Not Active | inactive |
